Activity and inhibition data for one compound are collected here from ChEMBL document CHEMBL3108700, “Designing anti-inflammatory drugs from parasitic worms: a synthetic small molecule analogue of the Acanthocheilonema viteae product ES-62 prevents development of collagen-induced arthritis” (J Med Chem, 2013).

Activity calls are given as the source filed them. The calls are words filed in the database; no cut-off is given here.

For test [1], the system named is Mus musculus. Put plainly: Antiinflammatory activity in DBA/1 mouse collagen-induced arthritis model assessed as reduction of hind paw width at 50 ug/kg, sc administered 2 days prior to collagen challenge continued till day 21 post collagen challenge. The test is classed as functional, organism-based. The method in brief: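 Collagen-induced arthritis mice were dosed subcutaneously (1 μg/dose) or given PBS on days −2, 0 and 21. Arthritis was scored clinically and hind paw width measured. Incidence was the % of mice with severity score ≥2 (cumulative) or ≥4 (high score). Results are mean ± SEM. Scores n = 13 per group, pooled from two experiments; paw width n = 7, from a single experiment.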

Test [2] concerns Mus musculus. In words: Antiinflammatory activity in DBA/1 mouse collagen-induced arthritis model assessed as reduction in number of PMA/ionomycin-stimulated CD4+ T cells expressing IFNgamma at 50 ug/kg, sc administered 2 days prior to collagen challenge continued till day 21 post collagen challenge by flow cytometric analysis relative to control. The test is classed as functional, organism-based. The conditions noted are these: T-cell. The method in brief:
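CIA mice given test agent (1 μg/dose) or PBS subcutaneously on days −2, 0 and 21. Draining lymph node cells (10^6/mL) in complete RPMI were stimulated ± 50 ng/mL PMA plus 500 ng/mL ionomycin, with 10 μg/mL brefeldin A for 5 h at 37 °C. Cells were surface-stained for CD4, CD8 and γδ, fixed and permeabilized, then stained for intracellular IFNγ and IL-17A. Gating used isotype controls. Cell numbers per individual mouse; naive n = 7, treated groups n = 13.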

For test [3], the target named is T1, Toll-like receptor 4 (Mus musculus) (UniProt Q9QUK6).
T1 sequence (whole entry): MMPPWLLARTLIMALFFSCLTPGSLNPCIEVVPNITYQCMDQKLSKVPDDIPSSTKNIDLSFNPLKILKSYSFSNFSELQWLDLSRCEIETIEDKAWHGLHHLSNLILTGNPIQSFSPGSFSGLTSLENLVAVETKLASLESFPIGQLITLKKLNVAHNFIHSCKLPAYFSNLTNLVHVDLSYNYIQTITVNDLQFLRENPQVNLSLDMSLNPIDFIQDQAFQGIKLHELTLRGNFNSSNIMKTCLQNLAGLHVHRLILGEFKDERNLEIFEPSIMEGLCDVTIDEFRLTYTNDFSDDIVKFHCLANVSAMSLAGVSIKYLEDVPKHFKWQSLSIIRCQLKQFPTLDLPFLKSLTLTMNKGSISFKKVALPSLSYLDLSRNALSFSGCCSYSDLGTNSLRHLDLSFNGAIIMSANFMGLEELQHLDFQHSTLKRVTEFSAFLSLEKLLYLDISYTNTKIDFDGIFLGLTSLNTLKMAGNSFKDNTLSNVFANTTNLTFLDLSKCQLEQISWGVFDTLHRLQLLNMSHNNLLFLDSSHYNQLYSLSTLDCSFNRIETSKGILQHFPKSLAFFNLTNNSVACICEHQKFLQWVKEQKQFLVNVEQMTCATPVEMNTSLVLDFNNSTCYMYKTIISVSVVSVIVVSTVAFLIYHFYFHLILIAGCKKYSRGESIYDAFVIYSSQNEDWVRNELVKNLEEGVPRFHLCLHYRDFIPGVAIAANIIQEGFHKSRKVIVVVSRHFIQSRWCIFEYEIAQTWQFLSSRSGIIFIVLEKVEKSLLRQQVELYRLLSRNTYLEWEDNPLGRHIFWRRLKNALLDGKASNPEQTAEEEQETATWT
In words: Inhibition of TLR4 in C57BL/6 mouse BMDC assessed as reduction of LPS-induced IL-23 production at 5 ug/mL preincubated for 2 hrs prior to LPS challenge measured after 24 hrs by ELISA. In short, it runs like this:
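C57BL/6 bone marrow DCs were generated in complete RPMI with 10 ng/mL GM-CSF. They were preincubated ± compound at 5 μg/mL for 2 h, then stimulated with LPS for 24 h. TNF-α, IL-6 and IL-23 in conditioned medium were measured by ELISA. Values are means of triplicates ± SEM pooled from 4 experiments.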
On the technique in general: ELISA stands for enzyme-linked immunosorbent assay.

Test [4] deals with T1, Toll-like receptor 4 (Mus musculus). Put plainly: Inhibition of TLR4-mediated NFkappaB p65 activation in LPS-stimulated BALB/c mouse BMDM at 5 ug/ml preincubated for 18 hrs followed by LPS challenge measured after 1 hr by TransAM ELISA. The method in brief:
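Bone marrow macrophages (4 × 10^6/well) had their medium changed after 24 h, were pretreated with compounds at 5 μg/mL for 18 h, then stimulated for 1 h with 100 ng/mL LPS, 10 ng/mL BLP or 1 μM CpG. Activated NFκB p65 in nuclear extracts was measured by TransAM ELISA in duplicate.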

For test [5] the target is unchanged. In words: Inhibition of TLR4 in ovalbumin pulsed C57BL/6 mouse BMDC co-cultured with OT-2 CD4+ T cells assessed as reduction of LPS-induced IL-17 production at 5 ug/mL after 3 days by ELISA. Format: cell-based. The conditions noted are these: T-cell. The method in brief: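 C57BL/6 bone marrow DCs ± compound (5 μg/mL) were treated ± LPS, pulsed with OVA peptide, and cocultured 3 days with naive OT-II CD4+ T cells. IL-17A was measured by ELISA. Responses were normalized to the LPS response at 10, 100 and 300 nM OVA. Values are mean ± SEM, pooled from four experiments.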

The target is the same in test [6]. Put plainly: Inhibition of TLR4 in BALB/c mouse BMDM assessed as reduction of LPS-stimulated IL-6 production at 0.2 ug/ml preincubated for 18 hrs followed by LPS challenge measured after 24 hrs by ELISA.

As to `CN(C)CCS(=O)(=O)Cc1ccc(Br)cc1`, the result in test [1] and in test [2] was Active. Also, the inhibition result in test [3], in test [4] and in test [5] was “Active” each time. Also, in test [6], the inhibition result was “inactive”.
